Laboratory results from ChEMBL document CHEMBL2034960, “Bryonolic acid transcriptional control of anti-inflammatory and antioxidant genes in macrophages in vitro and in vivo” (J Nat Prod, 2012).
The source made the active and inactive calls. No cut-off for these calls is given here.

What was measured:
RAW264.7 [1] = experiment: Cytotoxicity against mouse RAW264.7 cells at 100 uM after 8 hrs by MTT assay; format: cell-based; conditions: raw264.7, 8 h
[2] = biological target: T1, Nuclear factor erythroid 2-related factor 2 (Mus musculus) (UniProt Q60795); experiment: Induction of Nrf2-mediated HO1 mRNA expression in mouse RAW264.7 cells at 100 uM after 2 to 4 hrs by quantitative RT-PCR analysis relative to control; format: cell-based
T1 sequence (whole entry): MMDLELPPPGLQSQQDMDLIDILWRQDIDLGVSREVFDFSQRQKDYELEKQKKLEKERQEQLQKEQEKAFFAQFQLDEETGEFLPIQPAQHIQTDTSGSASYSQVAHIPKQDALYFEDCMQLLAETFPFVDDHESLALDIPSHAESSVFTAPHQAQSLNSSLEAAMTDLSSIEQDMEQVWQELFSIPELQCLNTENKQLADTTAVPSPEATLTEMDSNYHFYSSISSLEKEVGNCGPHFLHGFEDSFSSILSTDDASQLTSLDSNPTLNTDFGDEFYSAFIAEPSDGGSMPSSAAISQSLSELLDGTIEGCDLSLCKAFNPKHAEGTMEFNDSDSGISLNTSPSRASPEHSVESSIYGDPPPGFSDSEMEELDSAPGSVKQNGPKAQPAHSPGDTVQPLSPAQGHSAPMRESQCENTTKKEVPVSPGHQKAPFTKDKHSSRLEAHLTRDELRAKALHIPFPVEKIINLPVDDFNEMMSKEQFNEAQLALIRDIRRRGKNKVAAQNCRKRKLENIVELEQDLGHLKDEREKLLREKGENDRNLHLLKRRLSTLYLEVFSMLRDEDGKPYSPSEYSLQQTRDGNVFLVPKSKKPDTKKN

[3] = biological target: T1, Nuclear factor erythroid 2-related factor 2 (Mus musculus); experiment: Induction of Nrf2-mediated NQO1 mRNA expression in mouse RAW264.7 cells at 100 uM after 24 hrs by quantitative RT-PCR analysis relative to control; format: cell-based
Method in brief: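 RAW 264.7 cells (DMEM, 10% FBS, 37°C, 5% CO2) exposed to 100 μM compound for a series of time points without stated LPS activation. Total RNA isolated, converted to cDNA, and NQO1 quantified by TaqMan real-time RT-PCR using mouse-specific assays. Fold change versus control derived by the ΔΔCt relative quantification method (40 cycles, 95/60 °C).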

[4] = biological target: T1, Nuclear factor erythroid 2-related factor 2 (Mus musculus); experiment: Induction of Nrf2-mediated HO1 mRNA expression in mouse RAW264.7 cells at 100 uM after 24 hrs by quantitative RT-PCR analysis relative to control; format: cell-based
[5] = biological target: T1, Nuclear factor erythroid 2-related factor 2 (Mus musculus); experiment: Induction of Nrf2-mediated NQO1 mRNA expression in mouse RAW264.7 cells at 100 uM after 2 to 4 hrs by quantitative RT-PCR analysis relative to control; format: cell-based
[6] = biological target: T1, Nuclear factor erythroid 2-related factor 2 (Mus musculus); experiment: Induction of Nrf2-mediated CAT mRNA expression in mouse RAW264.7 cells at 100 uM after 4 to 20 hrs by quantitative RT-PCR analysis relative to control; format: cell-based
[7] = biological target: T1, Nuclear factor erythroid 2-related factor 2 (Mus musculus); experiment: Induction of Nrf2 in mouse RAW264.7 cells assessed as […] in CAT mRNA expression at 100 uM after 24 hrs by quantitative RT-PCR analysis relative to control; format: cell-based
RAW264.7 [8] = experiment: Antiinflammatory activity in mouse RAW264.7 cells assessed as inhibition of LPS-induced nitric oxide production at 50 to 100 uM after 24 hrs by Griess method; format: functional; parameters: scale not given: the % may be the effect or the level left
RAW264.7 [9] = experiment: Antioxidant activity in LPS-stimulated mouse RAW264.7 cells assessed as induction of HO-1 mRNA expression at 100 uM after 4 hrs by RT-PCR analysis; format: functional, cell-based

Activity [2] | Activity [3] | Activity [4] | Activity [5] | Activity [6] | Activity [7] | SMILES | Activity (RAW264.7 [1]) | Activity (RAW264.7 [8]) [%] | Activity (RAW264.7 [9])
 |  |  |  |  |  | C[C@H]1[C@H](C)CC[C@]2(C(=O)O)CC[C@]3(C)C(=CC[C@@H]4[C@@]5(C)CC[C@H](O)C(C)(C)[C@@H]5CC[C@]43C)[C@H]12 [URSOLIC ACID] | Toxic |  | 
Active | inactive | inactive | Active | Active | inactive | CC1(C)CC[C@]2(C(=O)O)CC[C@]3(C)C(=CC[C@@H]4[C@@]5(C)CC[C@H](O)C(C)(C)[C@@H]5CC[C@]43C)[C@@H]2C1 [OLEANOLIC_ACID] | Non-toxic | 85 | Active
 |  |  |  |  |  | CC1(C)[C@@H](O)CC[C@]2(C)[C@H]3C(=O)C=C4[C@@H]5C[C@@](C)(C(=O)O)CC[C@]5(C)CC[C@@]4(C)[C@]3(C)CC[C@@H]12 [ENOXOLONE] | Toxic |  | 
